Bioassay records: PubChem, several laboratories
NF-kB expr up: compounds increasing NF-kB expression in human neuronal cells; NF-kB reporter expression; active compounds read high; fold change at 12.5 µM; hit rate 1.6% among 190,000; in the data active means fold change above about 3.3
STAT3 act-1: increases IL-6 driven STAT3 reporter signal; U3A cells, IL-6 STAT3-luciferase reporter, luminescence; 100% = signal with IL-6 EC80 alone; activation (% of control), % at 5.6 µM; hit rate 0.91% among 190,000;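 active means activation above the screen-wide mean of compound activation plus 3 SD, cut at about 130% in these data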;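 further: 0% = background luminescence of wells with medium and substrate only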
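Material: STAT3-luciferase reporter U3A cells. Controls: IL-6-treated wells, 100% activation. Read-out: % activation versus median of IL-6-stimulated wells. Probe or stimulus: IL-6 stimulus at 33 ng/mL final. Timing: compound 1 h, then IL-6 6 h at 37 °C. Signal: reporter luminescence signal.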
STAT1 inh: reduces IFN-gamma driven STAT1 reporter signal | hit rate 0.35% among 200,000 | inhibition, % at 5.5 µM | AID 920 | NIH 3T3 STAT1-luciferase reporter, luminescence;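 active means inhibition above a set limit, the mean inhibition across all tested compounds plus 3 SD, cut at about 34% in these data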;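 further: 0% = IFN-gamma with DMSO and 100% = IFN-gamma with 300 µM nifuroxazide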
STAT1 act-1: activators of IFN-gamma induced STAT1 signaling; NIH 3T3 STAT1-luciferase reporter, luminescence; 100% = IFN-gamma alone, no compound; activation (% of control), % at 5.5 µM; hit rate 2.6% among 200,000;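 active means activation above the screen-wide mean activation plus 3 SD, cut at about 130% in these data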;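 further: raw ratio to IFN-gamma control signal so 100% means no change and 0% no light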
APP 5'UTR act: APP 5'UTR luciferase reporter activation | SH-SY5Y APP 5'UTR luciferase reporter, luminescence; zero percent = DMSO vehicle wells | activation, % at 2 µM | hit rate 1% among 190,000;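 active means activation above a set limit, based on mean plus 3 SD of controls, cut at about 140% in these data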
STAT3 inh: inhibitors of IL-6 induced STAT3 signaling; U3A cells, IL-6 STAT3-luciferase reporter, luminescence; host cell line lacks STAT1; hit rate 0.89% among 190,000; inhibition, % at 5.5 µM;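 active means inhibition above the mean inhibition across all screened compounds plus 3 SD, cut at about 44% in these data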;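 further: 0% = DMSO only wells and 100% = 100 µM nifuroxazide control wells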
STAT3 act-2: STAT3 activation, confirmation assay. shares compounds with STAT3 act-1. potentiation (% of control), % at 5.7 µM. hit rate 64% among 1,200. U3A STAT3-luciferase reporter, IL-6 potentiation, luminescence; U3A cells lack STAT1; 100 means same as IL-6 alone;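 active means percent activation of the STAT3 luciferase reporter above a set limit taken from the earlier primary screen, cut at about 130% in these data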;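 further: 0% = background signal of medium plus substrate and 100% = median of IL-6 with DMSO wells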
NFkB act STAT3ct: counter-screen for STAT3 activators: NF-kappaB activation; AID 1309; human cells, NF-kappaB reporter activation; activation (% of control), % at 5.7 µM; shares compounds with STAT3 act-1; hit rate 11% among 1,200; in the data active means activation above about 120%;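 further: reporter induced by TNF-alpha stimulation; 100% = median of stimulated DMSO wells and 0% = no signal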
STAT1 act-2: activates STAT1, counter-screen to STAT3 activators | NIH 3T3 STAT1-luciferase reporter, IFN-gamma, luminescence | activation (% of control), % at 5.7 µM | shares compounds with STAT3 act-1 | AID 1318 | hit rate 13% among 1,200;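 active means activation above the solvent-only control well mean plus 3 SD, set per screening run, cut at about 120% in these data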;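 further: 100% = IFN-gamma with DMSO median signal so 100% means no change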
* = called active by the depositor; / = no result shown. In the library only some 4.9% were active in any assay of this set; here they are far more common.

SMILES | NF-kB expr up | STAT3 act-1 | STAT1 inh | STAT1 act-1 | APP 5'UTR act | STAT3 inh | STAT3 act-2 | NFkB act STAT3ct | STAT1 act-2
CCn1c(O)c(/C=C2\C=Nc3ccccc32)sc1=Nc1ccc(C)cc1 | 1.2 | 102 | -7 | 106 | 16 | 3 | / | / | /
COc1ccccc1N1CCN(C(=O)c2ccc(Cn3c(=S)[nH]c4cc5c(cc4c3=O)OCO5)cc2)CC1 | 1.1 | 103 | -6 | 106 | -8 | -2 | / | / | /
O=C(O)c1cc2ccc3ccccc3c2oc1=O | 1.1 | 152* | -1 | 103 | 11 | -58 | 132 | 99 | 99
COC(=O)c1c(C)[nH]c(C(=O)CSc2ccc(Cl)cc2)c1C | 2.1 | 108 | -28 | 126 | 53 | -3 | / | / | /
O=C1OCC=C1NNC(=O)c1cccnc1 | 1.1 | 99 | 1 | 98 | 18 | 3 | / | / | /
O=C(O)c1cccc(Cn2c(Cl)c(/C=N/Nc3ccccc3)sc2=O)c1 | 0.94 | 94 | 8 | 92 | 7 | 18 | / | / | /
CCOC(=O)c1sc(NC(=O)c2cncc(Br)c2)nc1C | 2.5 | 110 | -30 | 126 | 6 | -10 | / | / | /
Cc1nc([N+](=O)[O-])c(Br)n1Cc1ccc(Cl)c(Cl)c1 | 0.34 | 139* | 27 | 75 | -21 | -28 | 117 | 107 | 77
CC(C)C(=O)N1CCN(c2ccccc2NC(=O)c2ccc(C#N)cc2F)CC1 | 0.84 | 137* | -5 | 103 | 25 | -42 | 138* | 119 | 111
Cc1ccc(NC(=O)CC2Nc3ccccc3NC2=O)cc1Cl (centres undefined) | / | 138* | -7 | 106 | 38 | -46 | 109 | 110 | 109
O=C(Nc1ccccc1F)c1ccc(-n2cncn2)nc1 | 1.5 | 81 | 3 | 97 | 2 | 33 | / | / | /
CSc1nnc(-c2ccc(F)cc2)o1 | 0.87 | 92 | -8 | 108 | 3 | 17 | / | / | /
CCn1nnnc1SCC(=O)c1ccc2c(c1)OCCO2 | 1.8 | 89 | -18 | 117 | 33 | 16 | / | / | /
COc1cc(/C=N/Nc2snc(SC)c2C#N)ccc1O | 1.2 | 148* | 10 | 91 | -83 | -48 | 136* | 96 | 89
CN(C)S(=O)(=O)c1cccc(NC(=O)c2cc3ccccc3o2)c1 | 1.2 | 95 | -6 | 105 | 39 | 6 | / | / | /
Cn1c(SCC(=O)Nc2ccc3cn[nH]c3c2)nnc1-c1cccs1 | 1 | 162* | -1 | 99 | -17 | -70 | 149* | 106 | 99
O=C(O)CCC(C(=O)O)n1c(O)c(C2=c3ccccc3=NC2=O)sc1=S (centres undefined) | 1.2 | 145* | -4 | 105 | -2 | -46 | 138* | 105 | 97
CSc1nsc(/C=C/Nc2ccc(C)cc2)c1C#N | 1 | 137* | 0 | 103 | -15 | -45 | 136* | 105 | 108
CC(=O)N1CCN(Cc2nc3cc(NC(=O)c4ccc(F)cc4)ccc3n2C)CC1 | 1.4 | 99 | -6 | 104 | 6 | 5 | / | / | /
Cc1nn2c(-c3ccccc3)nnc2c2ccccc12 | 1.3 | 170* | -8 | 108 | 47 | -79 | 143* | 117 | 115
Cc1ccccc1C1c2[nH]c3ccccc3c2CCN1CCCn1cccn1 (centres undefined) | 0.96 | 152* | 6 | 92 | -16 | -51 | 148* | 104 | 90
CCN(C(=O)COC(=O)/C=C/c1ccccc1[N+](=O)[O-])C1CCS(=O)(=O)C1 (centres undefined) | 0.74 | 149* | 32 | 71 | 11 | -51 | 141* | 105 | 71
C/C(=N\Nc1nc2ccccc2[nH]1)c1cc2ccccc2o1 | 1 | 143* | -8 | 107 | 106 | -49 | 176* | 122* | 134*
CSc1nncn1/N=C/c1ccc([N+](=O)[O-])cc1 | 1 | 111 | 1 | 98 | -2 | -5 | / | / | /
COc1ccc(Oc2nnnn2-c2ccccc2)cc1 | 2.1 | 94 | -7 | 106 | 3 | 10 | / | / | /
SMILES | NF-kB expr up | STAT3 act-1 | STAT1 inh | STAT1 act-1 | APP 5'UTR act | STAT3 inh | STAT3 act-2 | NFkB act STAT3ct | STAT1 act-2
O=C(COC(=O)/C=C/c1ccccc1[N+](=O)[O-])NCC(F)(F)F | 1.1 | 150* | 21 | 80 | 6 | -63 | 163* | 104 | 101
CCOc1ccc(N2CCc3c(C)nc(SC)nc32)cc1 | 1.2 | 88 | -5 | 103 | 5 | 17 | / | / | /
COc1cc(/C=N/NC(N)=S)ccc1OCC(=O)Nc1ccc(C)cc1 | 1 | 154* | -5 | 105 | -6 | -54 | 118 | 99 | 111
O=C(CSCCO)Nc1ccc([N+](=O)[O-])cc1 | 1.2 | 108 | 8 | 92 | -6 | -1 | / | / | /
CCOC(=O)C1CCN(c2ncnc3c2cnn3-c2ccc(Cl)cc2)CC1 | 0.83 | 98 | 10 | 91 | -10 | 2 | / | / | /
CN(C)/C=N/C1=C(C#N)C(c2cccs2)c2ccc3ccccc3c2O1 (centres undefined) | 2.1 | 126 | -27 | 124 | -92 | -15 | / | / | /
CCc1nc2c(c(=O)c3ccccc3n2C)c(=O)n1CCc1ccc(OC)cc1 | 0.61 | 144* | -11 | 110 | -12 | -52 | 202* | 92 | 113
COc1cccc(Oc2nccc(N(C)C)c2C#N)c1 | 1.8 | 91 | -19 | 116 | 39 | 15 | / | / | /
O=C(CN1C(=O)CCC1=O)Nc1cccc(NC(=O)CN2C(=O)CCC2=O)c1 | 0.99 | 97 | 0 | 97 | -3 | 9 | / | / | /
CCn1c(=O)c(C(=O)Nc2ccsc2C(=O)OC)c(O)c2ccccc21 | 1.6 | 138* | 1 | 99 | -10 | -52 | 151* | 94 | 102
COc1ccc(C2c3[nH]c4ccccc4c3CCN2Cc2cccn2-c2ncccn2)cc1C (centres undefined) | 0.89 | 136* | -1 | 99 | -12 | -38 | 136* | 104 | 94
COc1ccc(-n2cc(CNCc3cnc4ccccn34)c(-c3cccc(F)c3)n2)cc1 | 0.77 | 100 | -8 | 105 | 5 | 4 | / | / | /
Oc1c(Cl)cc(Cl)cc1C1=NNC(c2ccc(Cl)cc2)C1 (centres undefined) | 1 | 152* | -1 | 100 | 48 | -40 | 147* | 107 | 98
COc1cc(C(C[N+](=O)[O-])c2c(C)[nH]c3ccccc23)cc(OC)c1OC (centres undefined) | 1 | 142* | 14 | 87 | 5 | -48 | 126 | 98 | 92
CCNC(=O)COC(=O)/C=C/c1ccccc1[N+](=O)[O-] | 1 | 92 | 16 | 85 | -9 | 6 | / | / | /
O=C(c1ccc2c(c1)OCO2)N(Cc1ccco1)C1(C(=O)NC2CCCCC2)CCCCC1 | 0.85 | 91 | 8 | 92 | -10 | 8 | / | / | /
N/C(=N\OC(=O)c1cc(Cl)ccc1Cl)c1cccnc1 | 2 | 163* | -27 | 125 | 8 | -81 | 152* | 121* | 135*
